Source: article PMC11529803 (Medicinal chemistry research : an international journal for …, 2024)
Counter-ions that a name gives are not always drawn.

Assays:
[1] = In vivo metabolism and pharmacokinetics of LH708; set-up: species or system Slc3a1 KO male mice
[2] = tested on: Slc3a1-knockout mouse model of cystinuria; settings: after oral gavage; cited from earlier work
[3] = cited from earlier work
[4] = L-cystine crystallization inhibition assay; settings: for EC50 relative to parent LH708: metabolites of LH708
How it was run: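 Supersaturated L-cystine solution was held with test compound over a concentration range for 72 h at 20 °C, then centrifuged at 14,000 rpm for 10 min at room temperature. Supernatant was diluted 10-fold in water and run in triplicate: potassium cyanide in PBS pH 7.4, 25 min shaking, then sodium nitroprusside, with absorbance read at 530 nm. Cystine was read off a standard curve; EC50 came from nonlinear regression.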

[5] = Crystal growth inhibition by in situ atomic force microscopy; settings: in situ AFM on {0001} growth hillocks
How it was run: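 Real-time in situ AFM in a fluid cell on hexagonal L-cystine crystals grown from aqueous supersaturated solution (pH 6.3), filtered and air-dried. Surface regenerated for 20 min by flowing supersaturated 2 mM cystine at 20 mL/h. Velocities of {1010} steps on the {0001} basal plane were measured without inhibitor (Vo), then with test compound at 15, 30 and 45 µM under identical conditions.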

CN1CCN(C(=O)[C@@H](N)CSSC[C@H](N)C(=O)N2CCN(C)CC2)CC1 [Compound 2, L-cystine bis(N′-methylpiperazide)]
plasma half-life ([1]; after LH708 single dose 150 μmol/kg): ~ 10 min
main metabolic pathway ([1]; single iv or oral dose of LH708, plasma and urine): disulfide exchange
prevention of L-cystine stone formation [2]: active
chemical and metabolic stability compared with L-CDME (1) [3]: chemically and metabolically more stable

N[C@@H](CSSC[C@H](N)C(=O)N1CCNCC1)C(=O)N1CCNCC1 [Compound 3a, L-Cystine bis(piperazide) tetrahydrochloride]
EC50 relative to parent LH708 [4]: ≤ 2 fold
L-cystine crystal growth inhibition (step roughening and decrease of {1010} step velocity) [5]: less effective than the other two compounds

Cl.Cl.Cl.Cl.N[C@@H](CSSC[C@H](N)C(=O)N1CCN(c2ccccc2)CC1)C(=O)N1CCN(c2ccccc2)CC1 [Compound 3e, L-Cystine bis(N′-phenylpiperazide) tetrahydrochloride]
decrease in L-cystine crystallization inhibition activity ([4]; relative to LH708 (N4-methyl)): > 10 fold

Cl.Cl.Cl.Cl.N[C@@H](CSSC[C@H](N)C(=O)N1CCCC12CCNCC2)C(=O)N1CCCC12CCNCC2 [Compound 3j, L-Cystine bis(1,8-diazaspiro[4.5]decan-1-yl) tetrahydrochloride]
reduction in L-cystine crystallization inhibition ([4]; relative to structure isomer 3i): ~5 fold

Cl.Cl.N[C@@H](CSSC[C@H](N)C(=O)NCCN1CCCC1=O)C(=O)NCCN1CCCC1=O [Compound 4e, L-Cystine bis(N′-pyrrolidin-2-one ethyleneamide) dihydrochloride]
L-cystine crystallization inhibition activity (in words) [4]: lost almost all of its crystallization inhibition activity

CN1CCN(C(=O)[C@@H](N)CSSC[C@H](N)C(=O)O)CC1.Cl.Cl.Cl [Compound 25, S-(((R)-2-Amino-3-(4-methylpiperazin-1-yl)-3-oxopropyl)thio)-L-cysteine trihydrochloride]
EC50 relative to parent LH708 [4]: ≤ 2 fold
